Laboratory results published in ChEMBL document CHEMBL1135415, “Rational design and evaluation of new lead compound structures for selective betaARK1 inhibitors” (J Med Chem, 2002).
The source made the active and inactive calls. The rule behind the calls is not given here.

target: cAMP-dependent protein kinase (PKA) (Homo sapiens) (UniProt P22694+P17612+P22612); experiment: Inhibition of Protein kinase A (PKA) at 1 mM; assay type: functional
How it was run: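 Colorimetric kit assay of PKA (final 87 units/μL) with dye-linked kemptide substrate (LRRASLG). Incubated 30 min at 30 °C. Phosphorylated substrate captured on affinity membrane, eluted, read at OD 570 nm. PKI5-24 was the positive control.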

inhibition	SMILES
1.8%	COC(=O)c1ccc(/C=C/c2ccc([N+](=O)[O-])o2)o1
-2.2%	CCC(=O)n1nc2c(c1C(C)(C)C)C(=O)c1ccccc1-2

target: T1, Beta-adrenergic receptor kinase 1 (Homo sapiens) (UniProt P25098); experiment: Inhibition of Beta-adrenergic receptor kinase 1 at 1 mM
T1 sequence (whole entry): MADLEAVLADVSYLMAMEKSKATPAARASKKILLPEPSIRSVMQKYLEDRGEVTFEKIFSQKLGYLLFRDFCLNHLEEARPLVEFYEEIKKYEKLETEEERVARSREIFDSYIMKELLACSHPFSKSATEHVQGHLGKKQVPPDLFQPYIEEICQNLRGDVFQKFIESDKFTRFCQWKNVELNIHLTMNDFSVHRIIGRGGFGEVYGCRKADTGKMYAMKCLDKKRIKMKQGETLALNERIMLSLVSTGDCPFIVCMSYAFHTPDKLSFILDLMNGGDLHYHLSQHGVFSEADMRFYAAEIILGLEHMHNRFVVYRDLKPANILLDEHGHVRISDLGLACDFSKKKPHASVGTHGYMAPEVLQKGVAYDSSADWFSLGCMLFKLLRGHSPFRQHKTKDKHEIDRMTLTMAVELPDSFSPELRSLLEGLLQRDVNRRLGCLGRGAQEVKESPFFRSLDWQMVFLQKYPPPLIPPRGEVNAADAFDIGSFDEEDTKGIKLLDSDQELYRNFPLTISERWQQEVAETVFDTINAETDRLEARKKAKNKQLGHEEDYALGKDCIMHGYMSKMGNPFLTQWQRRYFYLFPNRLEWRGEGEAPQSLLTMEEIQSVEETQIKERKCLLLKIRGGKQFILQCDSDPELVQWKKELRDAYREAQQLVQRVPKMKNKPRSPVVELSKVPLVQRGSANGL
How it was run: (§1)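 Radiometric assay of βARK1 phosphorylating the intracellular C-terminal domain of human β2-adrenergic receptor (6.7 μM) with 10 mM [γ-32P]ATP (18.5 kBq). Stopped on ice water, then gel electrophoresis and imaging-plate readout of radioactivity. Inhibition % taken against control and background.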

SMILES	inhibition
O=C(NCc1ccco1)c1ccc([N+](=O)[O-])o1	37.7%
CC(=O)CC(=O)Nc1cc(C(C)(C)C)sc1C(N)=O	37.3%
Oc1nnc(Cc2ccc(-c3ccccc3Cl)o2)c2ccccc12	67.3%
O=C1C(O)=C(O)O[C@H]1C1COC2(CCCCC2)O1 (stereo not given in full)	20.4%
NC(=O)c1ncn([C@@H]2O[C@@H](CO)[C@H](O)[C@@H]2O)n1	0%
O=C1C(O)=C(O)O[C@@H]1C1COC2(CCCCC2)O1 (stereo not given in full)	0%
Nc1nc(O)c2ncn([C@H]3O[C@@H]4COP(=O)(O)O[C@H]4[C@H]3O)c2n1	24.2%
COC(=O)c1sccc1Oc1ccc(C(F)(F)F)cc1NC=C(C#N)C#N	28.8%

The remaining lines, values ahead:

inhibition	SMILES
88.4%	COC(=O)c1ccc(/C=C/c2ccc([N+](=O)[O-])o2)o1
20.1%	CCOC(=O)c1cnc2c(C(F)(F)F)cccc2c1O
0%	CC(C)COC(=O)CSc1nc2c(c(=O)[nH]c(=O)n2C)n1C
26.5%	Cc1ccc(Cl)cc1NCN1C(=O)CNC1=S
52.7%	CCC(=O)n1nc2c(c1C(C)(C)C)C(=O)c1ccccc1-2

target: T2, Beta-adrenergic receptor kinase 1 (Homo sapiens, UniProt P25098); experiment: Inhibition of Beta-adrenergic receptor kinase 1; how it was run: as §1
T2 sequence (P25098 whole entry): T1 sequence (whole entry)

IC50	SMILES
126 µM	COC(=O)c1ccc(/C=C/c2ccc([N+](=O)[O-])o2)o1
563 µM	CCC(=O)n1nc2c(c1C(C)(C)C)C(=O)c1ccccc1-2

target: T1, Beta-adrenergic receptor kinase 1 (Homo sapiens); experiment: Inhibition of Beta-adrenergic receptor kinase 1 at 1 mM (Inactive); how it was run: as §1

SMILES	inhibition
CC(C)Sc1nc2sccn2c1/C=N/OCc1c(Cl)cccc1Cl	inactive
CCCCCCCCCCCCCCCCN(C)c1ccc(S(C)(=O)=O)cc1N	inactive
C/C(CCS(=O)(=O)c1ccccc1)=N\OC/C=C/Cl	inactive
COc1ccc(/C=N/c2ccc(O)cc2)cc1	inactive
O=[N+]([O-])c1ccccc1/N=C/c1ccc2c(c1)OCO2	inactive
O=C(Nc1ccc(F)c([N+](=O)[O-])c1)Nc1cccc2c(O)cccc12	inactive

Next, values leading:

inhibition	SMILES
inactive	Cc1csc(-c2nc(-c3ccc(Cl)cc3)no2)c1Cl
inactive	Clc1ccc(-c2csc(Nc3ccccc3)n2)cc1
